Experimental data from ChEMBL document CHEMBL4706487, “Antitumor agents 7. Synthesis, antiproliferative activity and molecular modeling of new l-lysine-conjugated pyridophenoxazinones as potent DNA-binding ligands and topoisomerase IIα inhibitors” (Eur J Med Chem, 2020).
Calls of active or inactive are those of the source. No cut-off for these calls is given here.

Tests used:
HeLa = test: Antiproliferative activity against human HeLa cells assessed as cell viability measured after 4 days by MTT assay; format: functional, cell-based; details: 96 h
Procedure, shortened: (§1)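 Solid-tumor cells (own media, 10% FCS) were seeded at 5 × 10⁴ cells/mL, allowed 16 h to adhere, then dosed and read by MTT 4 days later. IC50 was derived by linear regression of growth as % of untreated controls.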

[1] = target: DNA topoisomerase 2-beta (Homo sapiens) (UniProt Q02880); test: Poison activity at topo2beta (unknown origin) assessed as induction of accumulation of topo-2/DNA cleavage complex formation by agarose gel electrophoresis
Chain of DNA topoisomerase 2-beta (Homo sapiens) (Q02880 whole entry): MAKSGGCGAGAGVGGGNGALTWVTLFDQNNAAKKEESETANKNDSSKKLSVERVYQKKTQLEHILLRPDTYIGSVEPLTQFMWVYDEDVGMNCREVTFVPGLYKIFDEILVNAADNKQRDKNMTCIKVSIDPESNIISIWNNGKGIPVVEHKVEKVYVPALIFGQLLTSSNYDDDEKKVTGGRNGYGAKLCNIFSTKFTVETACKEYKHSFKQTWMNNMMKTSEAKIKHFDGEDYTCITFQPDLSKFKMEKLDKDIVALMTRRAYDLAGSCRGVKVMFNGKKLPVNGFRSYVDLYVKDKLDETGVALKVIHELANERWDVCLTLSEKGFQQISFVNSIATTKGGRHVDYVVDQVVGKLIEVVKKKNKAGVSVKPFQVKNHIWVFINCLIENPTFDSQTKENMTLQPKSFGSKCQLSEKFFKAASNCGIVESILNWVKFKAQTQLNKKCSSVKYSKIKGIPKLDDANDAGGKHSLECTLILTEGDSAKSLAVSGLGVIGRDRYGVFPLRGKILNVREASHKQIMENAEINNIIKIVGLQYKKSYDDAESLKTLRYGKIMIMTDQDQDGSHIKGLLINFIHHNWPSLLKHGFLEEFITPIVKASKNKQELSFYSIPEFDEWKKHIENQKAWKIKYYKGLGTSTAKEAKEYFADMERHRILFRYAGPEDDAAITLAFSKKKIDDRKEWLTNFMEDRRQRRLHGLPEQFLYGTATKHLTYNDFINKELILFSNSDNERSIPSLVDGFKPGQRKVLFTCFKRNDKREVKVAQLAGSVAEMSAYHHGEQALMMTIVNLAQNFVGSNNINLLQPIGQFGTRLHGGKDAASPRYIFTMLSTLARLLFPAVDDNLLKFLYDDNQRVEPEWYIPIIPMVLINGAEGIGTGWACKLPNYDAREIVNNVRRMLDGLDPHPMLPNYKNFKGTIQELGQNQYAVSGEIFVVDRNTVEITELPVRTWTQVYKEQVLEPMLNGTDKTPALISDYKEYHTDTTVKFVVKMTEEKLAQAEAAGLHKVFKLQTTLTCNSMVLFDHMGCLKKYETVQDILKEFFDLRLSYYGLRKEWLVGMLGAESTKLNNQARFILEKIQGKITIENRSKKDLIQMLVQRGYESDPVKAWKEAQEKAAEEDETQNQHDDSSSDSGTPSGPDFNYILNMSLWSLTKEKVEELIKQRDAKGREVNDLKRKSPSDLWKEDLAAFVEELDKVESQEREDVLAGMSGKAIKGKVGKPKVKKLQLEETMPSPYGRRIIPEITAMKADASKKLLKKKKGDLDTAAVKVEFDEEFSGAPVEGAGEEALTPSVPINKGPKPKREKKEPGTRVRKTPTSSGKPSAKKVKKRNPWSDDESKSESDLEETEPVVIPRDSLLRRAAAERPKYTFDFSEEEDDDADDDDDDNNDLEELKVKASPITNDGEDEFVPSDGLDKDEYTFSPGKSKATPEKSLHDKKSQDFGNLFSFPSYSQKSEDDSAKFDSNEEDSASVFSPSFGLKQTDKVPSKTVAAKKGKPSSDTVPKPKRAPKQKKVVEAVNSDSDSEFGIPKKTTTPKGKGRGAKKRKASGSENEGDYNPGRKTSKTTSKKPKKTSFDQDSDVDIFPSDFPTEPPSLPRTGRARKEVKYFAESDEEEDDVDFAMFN

MT4 = test: Antiproliferative activity against human MT-4 cells assessed as cell viability measured after 4 days by MTT assay; format: functional, cell-based; details: MT4, 96 h
Procedure, shortened: as §1, with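 “Leukemia/lymphoma cells (RPMI 1640, 10% FCS) resuspended at 1 × 10⁵ cells/mL with serial drug dilutions and read by MTT after 96 h at 37 °C. Solid-tumor” for “Solid-tumor”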

[2] = target: DNA topoisomerase 2-alpha (Homo sapiens) (UniProt P11388); test: Inhibition of human topoisomerase 2alpha mediated pBR322 DNA relaxation at 1.5 uM by agarose gel electrophoresis relative to control
Chain of DNA topoisomerase 2-alpha (Homo sapiens) (P11388 whole entry): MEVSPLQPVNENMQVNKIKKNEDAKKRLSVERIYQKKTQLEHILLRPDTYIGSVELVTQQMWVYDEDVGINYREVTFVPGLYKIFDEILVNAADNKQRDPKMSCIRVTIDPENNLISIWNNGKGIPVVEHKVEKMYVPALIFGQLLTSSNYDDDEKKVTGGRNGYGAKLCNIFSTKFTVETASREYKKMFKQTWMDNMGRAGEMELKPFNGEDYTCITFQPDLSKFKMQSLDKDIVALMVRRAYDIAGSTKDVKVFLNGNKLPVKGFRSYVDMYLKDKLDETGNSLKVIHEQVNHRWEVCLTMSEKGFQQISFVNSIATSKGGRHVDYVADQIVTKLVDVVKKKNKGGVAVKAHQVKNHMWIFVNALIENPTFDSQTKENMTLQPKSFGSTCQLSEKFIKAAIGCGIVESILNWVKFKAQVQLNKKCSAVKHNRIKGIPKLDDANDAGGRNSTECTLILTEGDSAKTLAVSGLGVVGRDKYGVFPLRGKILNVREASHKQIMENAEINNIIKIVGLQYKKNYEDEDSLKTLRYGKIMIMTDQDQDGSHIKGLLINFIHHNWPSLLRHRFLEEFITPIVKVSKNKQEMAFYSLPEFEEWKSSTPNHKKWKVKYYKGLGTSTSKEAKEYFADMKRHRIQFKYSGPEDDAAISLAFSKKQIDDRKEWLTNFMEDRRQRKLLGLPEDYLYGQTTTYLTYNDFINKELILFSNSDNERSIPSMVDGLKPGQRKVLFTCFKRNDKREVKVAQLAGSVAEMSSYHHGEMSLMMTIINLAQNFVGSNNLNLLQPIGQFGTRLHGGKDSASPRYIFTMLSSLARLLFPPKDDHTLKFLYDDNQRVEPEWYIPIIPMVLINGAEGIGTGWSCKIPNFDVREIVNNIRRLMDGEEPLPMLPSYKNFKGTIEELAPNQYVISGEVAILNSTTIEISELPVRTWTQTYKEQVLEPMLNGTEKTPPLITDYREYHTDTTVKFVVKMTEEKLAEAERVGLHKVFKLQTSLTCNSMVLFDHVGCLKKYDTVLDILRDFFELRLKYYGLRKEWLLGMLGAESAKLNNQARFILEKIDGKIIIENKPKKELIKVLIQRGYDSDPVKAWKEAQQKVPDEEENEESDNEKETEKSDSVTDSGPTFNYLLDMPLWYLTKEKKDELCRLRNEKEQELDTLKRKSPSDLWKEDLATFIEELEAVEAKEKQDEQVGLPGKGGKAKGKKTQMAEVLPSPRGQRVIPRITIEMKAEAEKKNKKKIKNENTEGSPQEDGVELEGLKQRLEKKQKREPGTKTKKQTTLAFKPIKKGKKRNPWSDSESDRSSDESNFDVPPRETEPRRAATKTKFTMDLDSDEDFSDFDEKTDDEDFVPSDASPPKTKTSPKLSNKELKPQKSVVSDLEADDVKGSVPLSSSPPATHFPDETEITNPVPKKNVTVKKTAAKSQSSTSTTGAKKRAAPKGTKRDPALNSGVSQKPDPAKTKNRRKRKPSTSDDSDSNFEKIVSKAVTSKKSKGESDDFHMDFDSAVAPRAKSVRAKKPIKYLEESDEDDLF

MCF7 [3] = test: Induction of cell cycle arrest in human MCF7 cells assessed as accumulation of cells at G0/G1 phase at 0.1 uM after 48 hrs by flow cytometry (reference value: 51.7%); format: functional
Procedure, shortened: (§2)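 MCF-7 cells exposed continuously to vehicle or 0.1 µM drug for 12, 24 and 48 h. Cell cycle distribution was assessed by flow cytometry.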

MCF7 [4] = test: Induction of cell cycle arrest in human MCF7 cells assessed as accumulation of cells at G2/M phase at 0.1 uM after 48 hrs by flow cytometry (reference value: 17%); format: functional; procedure, shortened: as §2
MCF7 [5] = test: Induction of DNA damage in human MCF7 cells assessed as increase tail length at 1 to 10 uM after 24 hrs by comet assay; format: functional, cell-based; details: dose 1-10 µM
Procedure, shortened: (§3)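 About 1 × 10⁵ MCF-7 cells seeded; after 24 h, drug added for 24 h, with 10 µM VP-16 as positive control. Alkaline comet assay: lysis 1 h at 4 °C at pH 10, unwinding at pH 13, then electrophoresis at 30 V for 15 min. Slides neutralized, PI-stained and imaged by fluorescence microscopy at 10×. Tail lengths were taken from randomly selected cells.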

MCF7 [6] = test: Induction of cell cycle arrest in human MCF7 cells assessed as accumulation of cells at G0/G1 phase at 0.1 uM after 24 hrs by flow cytometry (reference value: 51.7%); format: functional; procedure, shortened: as §2
MCF7 [7] = test: Induction of cell cycle arrest in human MCF7 cells assessed as accumulation of cells at G0/G1 phase at 0.1 uM after 12 hrs by flow cytometry (reference value: 51.7%); format: functional; procedure, shortened: as §2
Calf thymus DNA [8] = test: Binding affinity to calf thymus DNA assessed as hypochromism by UV-vis spectroscopy; details: Bos taurus
MCF7 [9] = test: Induction of cell cycle arrest in human MCF7 cells assessed as accumulation of cells at S phase at 0.1 uM after 48 hrs by flow cytometry (reference value: 31.3%); format: functional; procedure, shortened: as §2
[10] = target: DNA topoisomerase 2-alpha (Homo sapiens) (UniProt P11388); test: Inhibition of human topoisomerase 2alpha mediated pBR322 DNA relaxation at 0.7 uM by agarose gel electrophoresis relative to control
Calf thymus DNA [11] = test: Binding affinity to calf thymus DNA assessed as red shift by UV-vis spectroscopy; format: nucleic-acid assay; design: unit not given here; details: Bos taurus
Procedure, shortened: (§4)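 ctDNA held at 0.2 mM in phosphate buffer pH 7 and titrated with drug from […]. UV-vis spectra recorded in a 1 cm quartz cuvette. Binding constant was taken by the mole-ratio method from optical density changes at 260 nm, using a double reciprocal plot.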

HT-29 = test: Antiproliferative activity against human HT-29 cells assessed as cell viability measured after 4 days by MTT assay; format: functional, cell-based; details: HT-29, 96 h
Procedure, shortened: as §1, with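 “Leukemia/lymphoma cells (RPMI 1640, 10% FCS) resuspended at 1 × 10⁵ cells/mL with serial drug dilutions and read by MTT after 96 h at 37 °C. Solid-tumor” for “Solid-tumor”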

G-361 = test: Antiproliferative activity against human G-361 cells assessed as cell viability measured after 4 days by MTT assay; format: functional, cell-based; details: G-361, 96 h
Procedure, shortened: as §1, with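 “Leukemia/lymphoma cells (RPMI 1640, 10% FCS) resuspended at 1 × 10⁵ cells/mL with serial drug dilutions and read by MTT after 96 h at 37 °C. Solid-tumor” for “Solid-tumor”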

MCF7 [12] = test: Induction of cell cycle arrest in human MCF7 cells assessed as accumulation of cells at G2/M phase at 0.1 uM after 12 hrs by flow cytometry (reference value: 17%); format: functional; procedure, shortened: as §2
MCF7 [13] = test: Induction of cell cycle arrest in human MCF7 cells assessed as accumulation of cells at G2/M phase at 0.1 uM after 24 hrs by flow cytometry (reference value: 17%); format: functional; procedure, shortened: as §2
MCF7 [14] = test: Induction of cell cycle arrest in human MCF7 cells assessed as accumulation of cells at S phase at 0.1 uM after 12 hrs by flow cytometry (reference value: 31.3%); format: functional; procedure, shortened: as §2
SK-MEL-28 = test: Antiproliferative activity against human SKMEL-28 cells assessed as cell viability measured after 4 days by MTT assay; format: functional, cell-based; details: SK-MEL-28, 96 h
Procedure, shortened: as §1, with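 “Leukemia/lymphoma cells (RPMI 1640, 10% FCS) resuspended at 1 × 10⁵ cells/mL with serial drug dilutions and read by MTT after 96 h at 37 °C. Solid-tumor” for “Solid-tumor”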

MCF7 [15] = test: Induction of DNA damage in human MCF7 cells assessed as increase tail length at 10 uM after 24 hrs by comet assay (reference value: 8%); format: functional; procedure, shortened: as §3
CCRF-CEM = test: Antiproliferative activity against human CCRF-CEM cells assessed as cell viability measured after 4 days by MTT assay; format: functional, cell-based; details: 96 h
Procedure, shortened: as §1, with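 “Leukemia/lymphoma cells (RPMI 1640, 10% FCS) resuspended at 1 × 10⁵ cells/mL with serial drug dilutions and read by MTT after 96 h at 37 °C. Solid-tumor” for “Solid-tumor”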

MCF7 [16] = test: Induction of cell cycle arrest in human MCF7 cells assessed as accumulation of cells at S phase at 0.1 uM after 24 hrs by flow cytometry (reference value: 31.3%); format: functional; procedure, shortened: as §2
DNA [17] = test: Binding affinity at Escherichia coli pBR322 DNA assessed as unwinding of supercoiled DNA at 10 uM incubated for 10 mins in presence of human topoisomerase 1 by agarose gel based electrophoresis; format: nucleic-acid assay
Procedure, shortened: (§5)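 Intercalation assay with relaxed pBR322 (300 ng) and 2 units human Topo I in 50 mM Tris-HCl pH 7.5, 2.5 mM MgCl₂, 0.5 mM DTT and 50 µg/mL BSA, run 10 min at 37 °C. Stopped by phenol/chloroform/isoamyl alcohol extraction. Products run on 1.2% agarose in TAE, 2 V/cm for 15 h, then EtBr-stained. EtBr served as control; three independent experiments.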

[18] = target: DNA topoisomerase 2-alpha (Homo sapiens) (UniProt P11388); test: Poison activity at human topo2alpha assessed as induction of accumulation of topo-2/DNA cleavage complex formation at 1 to 5 uM using […] plasmid incubated for 10 mins by agarose gel electrophoresis; details: dose 1-5 µM
Procedure, shortened: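 Supercoiled pBR322 incubated with purified Topo IIα and drug for 10 min at 30 °C. Stopped with 0.35% SDS plus 0.3 mg/mL proteinase K (final), then 1 h at 56 °C. Products run on 1.2% agarose gels containing EtBr. Linear DNA quantified by gel densitometry; averages of three independent experiments.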

DNA [19] = test: Binding affinity at Escherichia coli pBR322 DNA assessed as unwinding of supercoiled DNA at 0.1 uM incubated for 10 mins in presence of human topoisomerase 1 by agarose gel based electrophoresis; format: nucleic-acid assay; procedure, shortened: as §5
Calf thymus DNA [20] = test: Binding affinity to calf thymus DNA assessed as lamda max by UV-vis spectroscopy; format: nucleic-acid assay; details: Bos taurus; procedure, shortened: as §4
MCF7 [21] = test: Antiproliferative activity against human MCF7 cells assessed as cell viability measured after 4 days by MTT assay; format: functional, cell-based; details: MCF7, 96 h
Procedure, shortened: as §1, with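 “Leukemia/lymphoma cells (RPMI 1640, 10% FCS) resuspended at 1 × 10⁵ cells/mL with serial drug dilutions and read by MTT after 96 h at 37 °C. Solid-tumor” for “Solid-tumor”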

ACHN = test: Antiproliferative activity against human ACHN cells assessed as cell viability measured after 4 days by MTT assay; format: functional, cell-based; details: 96 h
Procedure, shortened: as §1, with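 “Leukemia/lymphoma cells (RPMI 1640, 10% FCS) resuspended at 1 × 10⁵ cells/mL with serial drug dilutions and read by MTT after 96 h at 37 °C. Solid-tumor” for “Solid-tumor”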

CCRF-SB = test: Antiproliferative activity against human CCRF-SB cells assessed as cell viability measured after 4 days by MTT assay; format: functional, cell-based; details: 96 h
Procedure, shortened: as §1, with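 “Leukemia/lymphoma cells (RPMI 1640, 10% FCS) resuspended at 1 × 10⁵ cells/mL with serial drug dilutions and read by MTT after 96 h at 37 °C. Solid-tumor” for “Solid-tumor”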

MCF7 [22] = test: Induction of DNA damage in human MCF7 cells assessed as increase in gammaH2AX foci at 5 to 10 uM measured after 0.5 to 3 hrs by Western blot analysis; format: functional, cell-based; details: dose 5-10 µM, time 0.5-3 hrs
Procedure, shortened: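 MCF-7 cells were treated for 0.5, 1 and 3 h, washed with ice-cold PBS and lysed in RIPA buffer containing PMSF and protease inhibitors. Lysates run on SDS-PAGE, blotted to PVDF and probed for H2AX, with β-actin as loading control. Detection by HRP secondary antibody and enhanced chemiluminescence.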

Calf thymus DNA [23] = test: Binding affinity to calf thymus DNA assessed as isosbestic point by UV-vis spectroscopy; format: nucleic-acid assay; details: Bos taurus; procedure, shortened: as §4
[24] = target: DNA topoisomerase 2-alpha (Homo sapiens) (UniProt P11388); test: Inhibition of human topoisomerase 2alpha mediated pBR322 DNA relaxation at 1 uM by agarose gel electrophoresis relative to control
[25] = target: DNA topoisomerase 2-alpha (Homo sapiens) (UniProt P11388); test: Inhibition of human topoisomerase 2alpha mediated pBR322 DNA relaxation at 2 uM by agarose gel electrophoresis relative to control

Structure (SMILES): N[C@@H](CCCCNC(=O)c1ccc2nc3c4cccnc4c(=O)cc-3oc2c1)C(=O)O
- IC50 (HeLa): 5 nM
- Activity [1]: inactive
- IC50 (MT4): 6 nM
- inhibition [2]: 100%
- Activity (MCF7 [3]): 42.5%
- Activity (MCF7 [4]): 48.77%
- Activity (MCF7 [5]): Active
- Activity (MCF7 [6]): 48%
- Activity (MCF7 [7]): 51.71%
- Activity (Calf thymus DNA [8]): 58%
- Activity (MCF7 [9]): 8.73%
- inhibition [10]: 50%
- Activity (Calf thymus DNA [11]): 448
- IC50 (HT-29): 4 nM
- IC50 (G-361): 6 nM
- Activity (MCF7 [12]): 17.8%
- Activity (MCF7 [13]): 26%
- Activity (MCF7 [14]): 30.5%
- IC50 (SK-MEL-28): 2 nM
- Activity (MCF7 [15]): 50%
- IC50 (CCRF-CEM): 3 nM
- Activity (MCF7 [16]): 26%
- Activity (DNA [17]): Active
- Activity [18]: Active
- Activity (DNA [19]): Active
- Activity (Calf thymus DNA [20]): 443
- IC50 (MCF7 [21]): 3 nM
- IC50 (ACHN): 5 nM
- IC50 (CCRF-SB): 5 nM
- Activity (MCF7 [22]): Active
- Activity (Calf thymus DNA [23]): 340 nm

Structure (SMILES): NCCCC[C@H](NC(=O)c1ccc2nc3c4cccnc4c(=O)cc-3oc2c1)C(=O)O
- IC50 (HeLa): 5 nM
- IC50 (MT4): 10 nM
- Activity (Calf thymus DNA [8]): 28
- Activity (Calf thymus DNA [11]): 447
- IC50 (HT-29): 3 nM
- IC50 (G-361): 1 nM
- inhibition [24]: 50%
- IC50 (SK-MEL-28): 2 nM
- IC50 (CCRF-CEM): 20 nM
- Activity (DNA [17]): Active
- Activity [18]: Active
- Activity (DNA [19]): Active
- Activity (Calf thymus DNA [20]): 443
- IC50 (MCF7 [21]): 7 nM
- IC50 (ACHN): 8 nM
- inhibition [25]: 100%
- IC50 (CCRF-SB): 20 nM
- Activity (Calf thymus DNA [23]): 395 nm

Structure (SMILES): O=c1cc2oc3ccccc3nc-2c2ncccc12
- IC50 (HeLa): 150 nM
- IC50 (MT4): 180 nM
- IC50 (HT-29): 380 nM
- IC50 (G-361): 450 nM
- IC50 (SK-MEL-28): 400 nM
- IC50 (CCRF-CEM): 90 nM
- IC50 (MCF7 [21]): 370 nM
- IC50 (ACHN): 230 nM
- IC50 (CCRF-SB): 150 nM

Structure (SMILES): COc1cc([C@@H]2c3cc4c(cc3[C@@H](O[C@@H]3O[C@@H]5CO[C@@H](C)O[C@H]5[C@H](O)[C@H]3O)[C@H]3COC(=O)[C@H]23)OCO4)cc(OC)c1O [ETOPOSIDE]
- IC50 (HeLa): 3000 nM
- IC50 (G-361): 2300 nM
- IC50 (SK-MEL-28): 1100 nM
